Source: ChEMBL document CHEMBL5058577, “EUbOPEN Chemogenomics Library 2 (Multiplex)” (2022)

Tested on: HEK-293T
Experiment: Multiplex assay against HEK293T
Format: toxicity, cell-based
Conditions: human
In short: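 Live cells were stained at seeding with Hoechst33342, BioTracker Green Microtubule Cytoskeleton Dye, MitoTracker Red and Annexin V Alexa Fluor 680, then imaged on a CQ1 microscope at 37°C and 5% CO2 after compound addition. CellPathfinder machine-learning gating split cells into Hoechst high-intensity objects or normal cells. Normal cells were split into healthy, pyknosed or fragmented nuclei, and pyknosed cells into mitotic or apoptotic. Tubulin, mitochondrial-mass and membrane-permeability phenotypes are per cents of healthy-nucleus cells.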

[1] = 12 h, 1 µM, compound concentration 1 uM, replicate 1
[2] = 12 h, 1 µM, compound concentration 1 uM, replicate 2
[3] = 12 h, 10 µM, compound concentration 10 uM, replicate 1
[4] = 12 h, 10 µM, compound concentration 10 uM, replicate 2
[5] = 24 h, 1 µM, compound concentration 1 uM, replicate 1
[6] = 24 h, 1 µM, compound concentration 1 uM, replicate 2
[7] = 24 h, 10 µM, compound concentration 10 uM, replicate 1
[8] = 24 h, 10 µM, compound concentration 10 uM, replicate 2
[9] = 48 h, 1 µM, compound concentration 1 uM, replicate 1
[10] = 48 h, 1 µM, compound concentration 1 uM, replicate 2
[11] = 48 h, 10 µM, compound concentration 10 uM, replicate 1
[12] = 48 h, 10 µM, compound concentration 10 uM, replicate 2

S=C(NCCCc1c[nH]cn1)NCCCN(Cc1ccc(Cl)c(Cl)c1)c1ccc(Br)cn1
Population Apoptotic (%) [1]: 39%
Population Fragmented Nuclei (%) [1]: 8%
Population Healthy Nuclei (%) [1]: 78%
Population Hoechst High Intensity Objects (%) [1]: 17%
Population Membrane Permeable-Phenotype (%) [1]: 0%
Population Mitochondria Different-Phenotype (%) [1]: 50%
Population Mitotic Cells (%) [1]: 60%
Population Normal (%) [1]: 82%
Population Pyknosed Nuclei (%) [1]: 13%
Population Tubulin-Different-Phenotype (%) [1]: 36%
Total Cell Count [1]: 378
Population Apoptotic (%) [2]: 53%
Population Fragmented Nuclei (%) [2]: 5%
Population Healthy Nuclei (%) [2]: 79%
Population Hoechst High Intensity Objects (%) [2]: 6%
Population Mitochondria Different-Phenotype (%) [2]: 58%
Population Mitotic Cells (%) [2]: 46%
Population Normal (%) [2]: 93%
Population Pyknosed Nuclei (%) [2]: 14%
Population Tubulin-Different-Phenotype (%) [2]: 35%
Total Cell Count [2]: 294
Population Apoptotic (%) [3]: 90%
Population Fragmented Nuclei (%) [3]: 4%
Population Healthy Nuclei (%) [3]: 57%
Population Hoechst High Intensity Objects (%) [3]: 33%
Population Membrane Permeable-Phenotype (%) [3]: 0%
Population Mitochondria Different-Phenotype (%) [3]: 77%
Population Mitotic Cells (%) [3]: 9%
Population Normal (%) [3]: 66%
Population Pyknosed Nuclei (%) [3]: 38%
Population Tubulin-Different-Phenotype (%) [3]: 78%
Total Cell Count [3]: 242
Population Apoptotic (%) [4]: 77%
Population Fragmented Nuclei (%) [4]: 8%
Population Healthy Nuclei (%) [4]: 71%
Population Hoechst High Intensity Objects (%) [4]: 19%
Population Mitochondria Different-Phenotype (%) [4]: 84%
Population Mitotic Cells (%) [4]: 22%
Population Normal (%) [4]: 80%
Population Pyknosed Nuclei (%) [4]: 19%
Total Cell Count [4]: 229
Population Apoptotic (%) [5]: 39%
Population Fragmented Nuclei (%) [5]: 10%
Population Healthy Nuclei (%) [5]: 73%
Population Hoechst High Intensity Objects (%) [5]: 22%
Population Membrane Permeable-Phenotype (%) [5]: 0%
Population Mitochondria Different-Phenotype (%) [5]: 45%
Population Mitotic Cells (%) [5]: 60%
Population Normal (%) [5]: 77%
Population Pyknosed Nuclei (%) [5]: 16%
Population Tubulin-Different-Phenotype (%) [5]: 32%
Total Cell Count [5]: 326
Population Apoptotic (%) [6]: 41%
Population Fragmented Nuclei (%) [6]: 9%
Population Healthy Nuclei (%) [6]: 81%
Population Hoechst High Intensity Objects (%) [6]: 13%
Population Mitochondria Different-Phenotype (%) [6]: 48%
Population Mitotic Cells (%) [6]: 58%
Population Normal (%) [6]: 86%
Population Pyknosed Nuclei (%) [6]: 9%
Total Cell Count [6]: 301
Population Apoptotic (%) [7]: 85%
Population Fragmented Nuclei (%) [7]: 11%
Population Healthy Nuclei (%) [7]: 49%
Population Hoechst High Intensity Objects (%) [7]: 48%
Population Membrane Permeable-Phenotype (%) [7]: 1%
Population Mitochondria Different-Phenotype (%) [7]: 75%
Population Mitotic Cells (%) [7]: 14%
Population Normal (%) [7]: 51%
Population Pyknosed Nuclei (%) [7]: 39%
Population Tubulin-Different-Phenotype (%) [7]: 78%
Total Cell Count [7]: 237
Population Apoptotic (%) [8]: 82%
Population Fragmented Nuclei (%) [8]: 16%
Population Healthy Nuclei (%) [8]: 59%
Population Hoechst High Intensity Objects (%) [8]: 39%
Population Membrane Permeable-Phenotype (%) [8]: 0%
Population Mitochondria Different-Phenotype (%) [8]: 82%
Population Mitotic Cells (%) [8]: 17%
Population Normal (%) [8]: 61%
Population Pyknosed Nuclei (%) [8]: 23%
Total Cell Count [8]: 200
Population Apoptotic (%) [9]: 47%
Population Fragmented Nuclei (%) [9]: 14%
Population Healthy Nuclei (%) [9]: 65%
Population Hoechst High Intensity Objects (%) [9]: 36%
Population Membrane Permeable-Phenotype (%) [9]: 3%
Population Mitochondria Different-Phenotype (%) [9]: 38%
Population Mitotic Cells (%) [9]: 52%
Population Normal (%) [9]: 63%
Population Pyknosed Nuclei (%) [9]: 19%
Population Tubulin-Different-Phenotype (%) [9]: 29%
Total Cell Count [9]: 307
Population Apoptotic (%) [10]: 36%
Population Fragmented Nuclei (%) [10]: 17%
Population Healthy Nuclei (%) [10]: 73%
Population Hoechst High Intensity Objects (%) [10]: 27%
Population Membrane Permeable-Phenotype (%) [10]: 0%
Population Mitochondria Different-Phenotype (%) [10]: 32%
Population Mitotic Cells (%) [10]: 63%
Population Normal (%) [10]: 72%
Population Pyknosed Nuclei (%) [10]: 9%
Population Tubulin-Different-Phenotype (%) [10]: 19%
Total Cell Count [10]: 277
Population Apoptotic (%) [11]: 84%
Population Fragmented Nuclei (%) [11]: 23%
Population Healthy Nuclei (%) [11]: 23%
Population Hoechst High Intensity Objects (%) [11]: 75%
Population Membrane Permeable-Phenotype (%) [11]: 0%
Population Mitochondria Different-Phenotype (%) [11]: 86%
Population Mitotic Cells (%) [11]: 15%
Population Normal (%) [11]: 24%
Population Pyknosed Nuclei (%) [11]: 52%
Population Tubulin-Different-Phenotype (%) [11]: 53%
Total Cell Count [11]: 256
Population Apoptotic (%) [12]: 75%
Population Fragmented Nuclei (%) [12]: 21%
Population Hoechst High Intensity Objects (%) [12]: 67%
Population Mitochondria Different-Phenotype (%) [12]: 80%
Population Mitotic Cells (%) [12]: 25%
Population Normal (%) [12]: 32%
Population Pyknosed Nuclei (%) [12]: 55%
Population Tubulin-Different-Phenotype (%) [12]: 40%
Total Cell Count [12]: 203

CC(C)(C)c1ccc(CSc2cnn(C(C)(C)C)c(=O)c2Cl)cc1 [PYRIDABEN]
Population Apoptotic (%) [1]: 51%
Population Fragmented Nuclei (%) [1]: 7%
Population Healthy Nuclei (%) [1]: 78%
Population Hoechst High Intensity Objects (%) [1]: 12%
Population Membrane Permeable-Phenotype (%) [1]: 0%
Population Mitochondria Different-Phenotype (%) [1]: 51%
Population Mitotic Cells (%) [1]: 48%
Population Normal (%) [1]: 87%
Population Pyknosed Nuclei (%) [1]: 14%
Population Tubulin-Different-Phenotype (%) [1]: 34%
Total Cell Count [1]: 299
Population Apoptotic (%) [2]: 28%
Population Fragmented Nuclei (%) [2]: 6%
Population Healthy Nuclei (%) [2]: 83%
Population Hoechst High Intensity Objects (%) [2]: 8%
Population Mitochondria Different-Phenotype (%) [2]: 63%
Population Mitotic Cells (%) [2]: 71%
Population Normal (%) [2]: 91%
Population Pyknosed Nuclei (%) [2]: 10%
Population Tubulin-Different-Phenotype (%) [2]: 30%
Total Cell Count [2]: 306
Population Apoptotic (%) [3]: 56%
Population Fragmented Nuclei (%) [3]: 6%
Population Healthy Nuclei (%) [3]: 77%
Population Hoechst High Intensity Objects (%) [3]: 11%
Population Membrane Permeable-Phenotype (%) [3]: 0%
Population Mitochondria Different-Phenotype (%) [3]: 75%
Population Mitotic Cells (%) [3]: 44%
Population Normal (%) [3]: 88%
Population Pyknosed Nuclei (%) [3]: 15%
Population Tubulin-Different-Phenotype (%) [3]: 55%
Total Cell Count [3]: 359
Population Apoptotic (%) [4]: 62%
Population Fragmented Nuclei (%) [4]: 8%
Population Healthy Nuclei (%) [4]: 74%
Population Hoechst High Intensity Objects (%) [4]: 17%
Population Mitochondria Different-Phenotype (%) [4]: 81%
Population Mitotic Cells (%) [4]: 37%
Population Normal (%) [4]: 82%
Population Pyknosed Nuclei (%) [4]: 16%
Population Tubulin-Different-Phenotype (%) [4]: 38%
Total Cell Count [4]: 236
Population Apoptotic (%) [5]: 33%
Population Fragmented Nuclei (%) [5]: 7%
Population Healthy Nuclei (%) [5]: 80%
Population Hoechst High Intensity Objects (%) [5]: 9%
Population Membrane Permeable-Phenotype (%) [5]: 0%
Population Mitochondria Different-Phenotype (%) [5]: 37%
Population Mitotic Cells (%) [5]: 66%
Population Normal (%) [5]: 90%
Population Pyknosed Nuclei (%) [5]: 11%
Population Tubulin-Different-Phenotype (%) [5]: 27%
Total Cell Count [5]: 373
Population Apoptotic (%) [6]: 35%
Population Healthy Nuclei (%) [6]: 83%
Population Hoechst High Intensity Objects (%) [6]: 8%
Population Mitochondria Different-Phenotype (%) [6]: 43%
Population Mitotic Cells (%) [6]: 64%
Population Normal (%) [6]: 91%
Population Pyknosed Nuclei (%) [6]: 8%
Population Tubulin-Different-Phenotype (%) [6]: 22%
Total Cell Count [6]: 370
Population Apoptotic (%) [7]: 44%
Population Fragmented Nuclei (%) [7]: 7%
Population Healthy Nuclei (%) [7]: 79%
Population Hoechst High Intensity Objects (%) [7]: 10%
Population Membrane Permeable-Phenotype (%) [7]: 0%
Population Mitochondria Different-Phenotype (%) [7]: 68%
Population Mitotic Cells (%) [7]: 55%
Population Normal (%) [7]: 89%
Population Pyknosed Nuclei (%) [7]: 12%
Population Tubulin-Different-Phenotype (%) [7]: 52%
Total Cell Count [7]: 386
Population Apoptotic (%) [8]: 46%
Population Fragmented Nuclei (%) [8]: 8%
Population Healthy Nuclei (%) [8]: 70%
Population Hoechst High Intensity Objects (%) [8]: 23%
Population Mitochondria Different-Phenotype (%) [8]: 65%
Population Mitotic Cells (%) [8]: 53%
Population Normal (%) [8]: 76%
Population Pyknosed Nuclei (%) [8]: 21%
Population Tubulin-Different-Phenotype (%) [8]: 25%
Total Cell Count [8]: 252
Population Apoptotic (%) [9]: 19%
Population Fragmented Nuclei (%) [9]: 11%
Population Healthy Nuclei (%) [9]: 80%
Population Hoechst High Intensity Objects (%) [9]: 5%
Population Membrane Permeable-Phenotype (%) [9]: 0%
Population Mitochondria Different-Phenotype (%) [9]: 25%
Population Mitotic Cells (%) [9]: 80%
Population Normal (%) [9]: 94%
Population Pyknosed Nuclei (%) [9]: 7%
Population Tubulin-Different-Phenotype (%) [9]: 14%
Total Cell Count [9]: 585
Population Apoptotic (%) [10]: 30%
Population Fragmented Nuclei (%) [10]: 9%
Population Healthy Nuclei (%) [10]: 84%
Population Hoechst High Intensity Objects (%) [10]: 4%
Population Mitochondria Different-Phenotype (%) [10]: 21%
Population Mitotic Cells (%) [10]: 69%
Population Normal (%) [10]: 95%
Population Pyknosed Nuclei (%) [10]: 6%
Population Tubulin-Different-Phenotype (%) [10]: 13%
Total Cell Count [10]: 522
Population Apoptotic (%) [11]: 48%
Population Fragmented Nuclei (%) [11]: 8%
Population Healthy Nuclei (%) [11]: 79%
Population Hoechst High Intensity Objects (%) [11]: 11%
Population Membrane Permeable-Phenotype (%) [11]: 0%
Population Mitochondria Different-Phenotype (%) [11]: 59%
Population Mitotic Cells (%) [11]: 51%
Population Normal (%) [11]: 88%
Population Pyknosed Nuclei (%) [11]: 12%
Population Tubulin-Different-Phenotype (%) [11]: 43%
Total Cell Count [11]: 424
Population Apoptotic (%) [12]: 64%
Population Fragmented Nuclei (%) [12]: 13%
Population Healthy Nuclei (%) [12]: 71%
Population Hoechst High Intensity Objects (%) [12]: 14%
Population Mitochondria Different-Phenotype (%) [12]: 48%
Population Mitotic Cells (%) [12]: 35%
Population Normal (%) [12]: 85%
Population Pyknosed Nuclei (%) [12]: 14%
Population Tubulin-Different-Phenotype (%) [12]: 28%
Total Cell Count [12]: 290
